The source made the active and inactive calls. The rule behind the calls is not given here.
How the values were obtained:
[1] = Inhibition of Sporosarcina pasteurii CCM 2056 urease assessed as reduction in ammonia production using urea as substrate measured for 120 mins by phenol-hypochlorite method; details: read-out: Ki
Sporosarcina pasteurii [2] = assay: Time-dependent Sporosarcina pasteurii CCM 2056 urease assessed as reduction in ammonia production using urea as substrate by phenol-hypochlorite method
Sporosarcina pasteurii [3] = assay: Competitive inhibition of Sporosarcina pasteurii CCM 2056 urease assessed as reduction in ammonia production preincubated with enzyme followed by addition of varying levels of urea as substrate measured for 120 mins by Lineweaver-Burk plot analysis
Sporosarcina pasteurii [4] = assay: Reversible inhibition of Sporosarcina pasteurii CCM 2056 urease assessed as reduction in ammonia production by measuring recovery of enzyme activity at 10 times IC50 preincubated for 60 mins followed by 100-fold dilution in to PBS containing urea as substrate by Berthelot colorimetric assay relative to control; set-up: Activity: scale not given: the % may be the effect or the level left
[5] = Inhibition of Proteus mirabilis 543 urease at pH 5.5 assessed as reduction in ammonia production using urea as substrate measured after 15 mins by NaOH-hypochlorite method; details: read-out: IC50
Summary of the method: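 Intact Proteus mirabilis cells were tested at pH 5.5, matching physiological urine, with 5 mM urea. Inhibitors were added without preincubation, and IC50 was determined.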

[6] = Inhibition of Proteus mirabilis 543 urease at pH 5.5 assessed as reduction in ammonia production using urea as substrate preincubated for 120 mins followed by substrate addition measured after 15 mins by NaOH-hypochlorite method; details: read-out: IC50
Summary of the method: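 Intact Proteus mirabilis cells were preincubated with inhibitors in PBS for 2 h, then tested at pH 5.5, matching urine acidity, with 5 mM urea. IC50 was determined.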

[7] = Inhibition of Sporosarcina pasteurii CCM 2056 urease assessed as reduction in ammonia production by measuring initial state enzyme-inhibitor complex using urea as substrate measured for 120 mins by phenol-hypochlorite method; details: read-out: Ki
[8] = Inhibition of Sporosarcina pasteurii CCM 2056 urease assessed as reduction in ammonia production by measuring steady state enzyme-inhibitor complex using urea as substrate measured for 120 mins by phenol-hypochlorite method; details: read-out: Ki
[9] = Glutathione reactivity after 36 hrs in presence of 10 mM GSH by 1H NMR analysis
[10] = Glutathione reactivity in pH 7.4 PBS measured after 6 to 36 hrs in presence of 1.375 mmol GSH by DTNB reagent based spectrophotometric method
Summary of the method: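 Glutathione served as a model reactive-thiol compound. Unreacted GSH was quantified spectrophotometrically by a modified Ellman method, and reaction progress was followed over time up to 36 h.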

Papain (Carica papaya) [11] = target: T1, Papain (Carica papaya) (UniProt P00784); assay: Inhibition of Carica papaya papain at 0.1 to 0.25 mM using BzArgOEt as substrate measured for 30 mins
T1 sequence (whole entry): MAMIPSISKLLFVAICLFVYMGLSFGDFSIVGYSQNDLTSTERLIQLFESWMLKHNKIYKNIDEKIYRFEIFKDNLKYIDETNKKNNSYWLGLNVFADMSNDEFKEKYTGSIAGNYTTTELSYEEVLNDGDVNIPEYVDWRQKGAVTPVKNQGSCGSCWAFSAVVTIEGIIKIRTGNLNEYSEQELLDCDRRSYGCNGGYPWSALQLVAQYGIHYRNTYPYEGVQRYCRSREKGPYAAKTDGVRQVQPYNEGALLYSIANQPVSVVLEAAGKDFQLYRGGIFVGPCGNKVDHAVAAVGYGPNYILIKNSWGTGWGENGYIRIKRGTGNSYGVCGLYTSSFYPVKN

Proteus mirabilis = assay: Inhibition of Proteus mirabilis 543 urease at pH 5.5 assessed as reduction in ammonia production using urea as substrate followed by substrate addition by NaOH-hypochlorite method; details: TDE = time-dependent effect
BALB/3T3 = assay: Cytotoxicity against mouse BALB/3T3 cells assessed as reduction in cell proliferation after 72 hrs by SRB assay; assay type: cell-based; details: balb/3t3, 72 h
Summary of the method: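 Mouse BALB/3T3 fibroblasts were scored by SRB assay, with cytotoxicity given as LC50 values.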

Papain (Carica papaya) [12] = target: T1, Papain (Carica papaya); assay: Inhibition of Carica papaya papain at 0.1 to 1 mM using BzArgOEt as substrate measured for 30 mins

inhibition (Papain (Carica papaya) [11])	Structure (SMILES)	Ki [1]	TDI (Sporosarcina pasteurii [2])	mode of inhibition (Sporosarcina pasteurii [3])	Activity (Sporosarcina pasteurii [4])	IC50 [5]	IC50 [6]	Ki [7]	Ki [8]	Drug metabolism [9]	K [10]	log K [10]	inhibition (Proteus mirabilis)	LC50 (BALB/3T3)	inhibition (Papain (Carica papaya) [12])
inactive	O=C(O)/C=C/c1ccccc1 [CINNAMIC ACID]	21.5 µM	Active	Active	40.3%	492 µM	125 µM	595 µM	23 µM	Metabolite not detected	< 1.67e-06 M⁻¹ s⁻¹	> -4	Tde	–	–
–	O=C(O)/C=C/C(=O)O [FUMARIC ACID]	36.5 µM	Active	Active	39.7%	182 µM	65.5 µM	432 µM	37.1 µM	–	5e-05 M⁻¹ s⁻¹	-2.52	Tde	Non-Toxic	inactive
–	O=C(O)C#CC(=O)O	0.0425 µM	Active	Active	10.9%	326 µM	88.6 µM	3.95 µM	0.0553 µM	–	0.000122 M⁻¹ s⁻¹	-2.14	Tde	Non-Toxic	inactive

Reference: ChEMBL document CHEMBL3997837, “Potent covalent inhibitors of bacterial urease identified by activity-reactivity profiling” (Bioorg Med Chem Lett, 2017)
